Data: ChEMBL document CHEMBL3817726, “Chemically Diverse Group I p21-Activated Kinase (PAK) Inhibitors Impart Acute Cardiovascular Toxicity with a Narrow Therapeutic Window” (J Med Chem, 2016)
Converted amounts (≈) assume the structure as drawn. Values belong to the molecule of their own block, whether it stands above or below them.

What was measured:
[1] = Ratio of fCmax associated with acute adverse effect in mouse at 25 to 50 mg/kg, po to IC50 for PAK1/2-mediated phosphorylation of MEK1 at serine 298 in human EBC1 cells
Outline: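 Mouse tolerability studies at multiple doses, given p.o. or i.p. Total plasma concentrations were converted to unbound levels. The minimum unbound Cmax linked to adverse effects was set against the cellular IC50 for inhibition of MEK1 S298 phosphorylation.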

[2] = target: Serine/threonine-protein kinase PAK 1/PAK 2 (Homo sapiens, UniProt Q13177+Q13153); test: Inhibition of PAK1/2 in human EBC1 cells assessed as phosphorylation of MEK1 at serine 298 after 2 hrs by HTRF assay; format: cell-based
[3] = target: Serine/threonine-protein kinase PAK 1 (Homo sapiens, UniProt Q13153); test: Inhibition of human recombinant N-terminal 6-His-tagged PAK1 kinase domain (249 to 545 residues) expressed in Escherichia coli BL21(DE3) assessed as phosphorylation of coumarin labeled FRET peptide substrate at Ser/Thr19 preincubated for 10 mins followed by ATP addition measured after 60 mins by Z'-LYTE assay
Mus musculus [4] = test: fCmax associated with acute adverse effect in mouse at 25 to 50 mg/kg, po; format: ADME, organism-based; conditions: in vivo
Outline: (§1)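 Mouse tolerability studies at multiple doses, oral or intraperitoneal. Minimum unbound plasma concentration associated with adverse effects (total Cmax converted to unbound) compared with IC50 for inhibition of MEK1 S298 phosphorylation in cells.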

[5] = Cmax associated with acute adverse effect in mouse at 25 to 50 mg/kg, po; format: ADME, organism-based; conditions: in vivo
Outline: (§2)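 Mouse tolerability studies tested multiple doses, given orally or intraperitoneally. Plasma drug concentrations were measured, including at a 15 min time point. The minimum concentration associated with adverse clinical signs or death was taken as the adverse Cmax and was converted to an unbound value.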

[6] = Fraction unbound in mouse plasma at 25 to 50 mg/kg, po; format: ADME, organism-based
[7] = target: Serine/threonine-protein kinase PAK 2 (Homo sapiens, UniProt Q13177); test: Inhibition of human recombinant PAK2 assessed as phosphorylation of coumarin labeled FRET peptide substrate at Ser/Thr19 preincubated for 10 mins followed by ATP addition measured after 60 mins by Z'-LYTE assay
[8] = Fraction unbound in mouse plasma at 50 to 100 mg/kg, ip; format: ADME, organism-based
Mus musculus [9] = test: fCmax associated with acute adverse effect in mouse at 50 to 100 mg/kg, ip; format: ADME, organism-based; conditions: in vivo; outline: as §1
[10] = Cmax associated with acute adverse effect in mouse at 50 to 100 mg/kg, ip; format: ADME, organism-based; conditions: in vivo; outline: as §2
[11] = Ratio of fCmax associated with acute adverse effect in mouse at 50 to 100 mg/kg, ip to IC50 for PAK1/2-mediated phosphorylation of MEK1 at serine 298 in human EBC1 cells; outline: as §1
[12] = Efflux ratio of permeability across basolateral to apical side over apical to basolateral side in MDCK cells at 10 uM after 60 mins; format: ADME, cell-based, Canis lupus familiaris; conditions: dog
[13] = Cmax associated with acute adverse effect in mouse at 25 to 150 mg/kg, ip; format: ADME, organism-based; conditions: in vivo
Mus musculus [14] = test: fCmax associated with acute adverse effect in mouse at 25 to 150 mg/kg, ip; format: ADME, organism-based; conditions: in vivo
[15] = Apparent permeability across apical to basolateral side in MDCK cells at 10 uM after 60 mins; format: ADME, cell-based, Canis lupus familiaris; conditions: dog
[16] = Kinetic solubility of the compound at pH 7.4; format: physicochemical; conditions: buffer, read-out: Kinetic_solubility
[17] = Ratio of fCmax associated with acute adverse effect in mouse at 25 to 150 mg/kg, ip to IC50 for PAK1/2-mediated phosphorylation of MEK1 at serine 298 in human EBC1 cells
Homo sapiens = species: Homo sapiens; test: Selectivity for human recombinant N-terminal 6-His-tagged PAK1 kinase domain (249 to 545 residues) over LCK (unknown origin)
[18] = Fraction unbound in mouse plasma at 25 to 150 mg/kg, ip; format: ADME, organism-based
[19] = Lipophilicity, log D of the compound at pH 7.4; format: physicochemical; conditions: buffer
Mus musculus [20] = test: Toxicity in mouse at 100 mg/kg, ip; format: organism-based; conditions: in vivo
[21] = Cmax associated with acute adverse effect in mouse at 100 mg/kg, ip; format: ADME, organism-based; parameters: dose 100 mg/kg, route intraperitoneal; conditions: in vivo; outline: as §2
Mus musculus [22] = test: fCmax associated with acute adverse effect in mouse at 100 mg/kg, ip; format: ADME, organism-based; conditions: in vivo; outline: as §1
[23] = Fraction unbound in mouse plasma at 100 mg/kg, ip; format: ADME, organism-based
[24] = Ratio of fCmax associated with acute adverse effect in mouse at 100 mg/kg, ip to IC50 for PAK1/2-mediated phosphorylation of MEK1 at serine 298 in human EBC1 cells
Mus musculus [25] = test: Toxicity in mouse assessed as mortality at 12.5 mg/kg, po after 0.5 hrs; format: organism-based; conditions: in vivo
Outline: (§3)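 Mouse tolerability study at multiple oral doses, with lethality and clinical signs monitored after dosing. Plasma drug concentrations were measured, and the minimum unbound concentration linked to adverse effects was compared with the cellular pMEK S298 IC₅₀.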

[26] = Plasma concentration in mouse at 25 mg/kg, po at 0.25 hrs
[27] = Plasma concentration in mouse at 12.5 mg/kg, po at 0.5 hrs; format: ADME, organism-based
[28] = Plasma concentration in mouse at 25 mg/kg, po at 15 mins; format: ADME, organism-based
Mus musculus [29] = test: Toxicity in mouse assessed as mortality at 12.5 mg/kg, po after 0.25 hrs; format: organism-based; conditions: in vivo
Plasma = test: Unbound drug concentration in mouse plasma at 25 mg/kg, po at 0.25 hrs; conditions: in vivo
[30] = Ratio of fCmax associated with acute adverse effect in mouse at 12.5 to 25 mg/kg, po to IC50 for PAK1/2-mediated phosphorylation of MEK1 at serine 298 in human EBC1 cells
Outline: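 Mice were dosed at multiple levels, orally or intraperitoneally, and monitored for acute adverse signs. The minimum unbound plasma Cmax associated with adverse effects was converted from total drug concentration and compared with the cellular IC50 for phospho-MEK1 S298 inhibition.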

Mus musculus [31] = test: fCmax associated with acute adverse effect in mouse at 12.5 to 25 mg/kg, po; format: ADME, organism-based; conditions: in vivo; outline: as §1
Mus musculus [32] = test: Toxicity in mouse assessed as mortality at 25 mg/kg, po after 2 hrs; format: organism-based; conditions: in vivo; outline: as §3
[33] = Cmax associated with acute adverse effect in mouse at 12.5 to 25 mg/kg, po; format: ADME, organism-based; conditions: in vivo; outline: as §2
[34] = Fraction unbound in mouse plasma at 12.5 to 25 mg/kg, po; format: ADME, organism-based

Sequence of Serine/threonine-protein kinase PAK 2 (Q13177 whole entry): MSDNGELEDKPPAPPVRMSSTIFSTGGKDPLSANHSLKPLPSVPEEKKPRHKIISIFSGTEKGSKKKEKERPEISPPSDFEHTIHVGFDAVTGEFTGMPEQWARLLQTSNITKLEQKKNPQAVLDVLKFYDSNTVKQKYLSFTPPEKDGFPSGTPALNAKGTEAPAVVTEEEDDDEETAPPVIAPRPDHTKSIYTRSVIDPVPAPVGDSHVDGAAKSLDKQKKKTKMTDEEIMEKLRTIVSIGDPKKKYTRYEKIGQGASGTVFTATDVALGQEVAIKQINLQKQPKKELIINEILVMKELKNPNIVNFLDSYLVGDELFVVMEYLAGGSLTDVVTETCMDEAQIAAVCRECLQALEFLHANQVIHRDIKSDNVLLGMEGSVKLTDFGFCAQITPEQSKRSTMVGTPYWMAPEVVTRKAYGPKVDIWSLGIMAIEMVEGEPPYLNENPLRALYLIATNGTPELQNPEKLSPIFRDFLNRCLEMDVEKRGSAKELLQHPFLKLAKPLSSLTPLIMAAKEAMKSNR
Sequence of Serine/threonine-protein kinase PAK 1 (Q13153 whole entry, the tested form may be a part): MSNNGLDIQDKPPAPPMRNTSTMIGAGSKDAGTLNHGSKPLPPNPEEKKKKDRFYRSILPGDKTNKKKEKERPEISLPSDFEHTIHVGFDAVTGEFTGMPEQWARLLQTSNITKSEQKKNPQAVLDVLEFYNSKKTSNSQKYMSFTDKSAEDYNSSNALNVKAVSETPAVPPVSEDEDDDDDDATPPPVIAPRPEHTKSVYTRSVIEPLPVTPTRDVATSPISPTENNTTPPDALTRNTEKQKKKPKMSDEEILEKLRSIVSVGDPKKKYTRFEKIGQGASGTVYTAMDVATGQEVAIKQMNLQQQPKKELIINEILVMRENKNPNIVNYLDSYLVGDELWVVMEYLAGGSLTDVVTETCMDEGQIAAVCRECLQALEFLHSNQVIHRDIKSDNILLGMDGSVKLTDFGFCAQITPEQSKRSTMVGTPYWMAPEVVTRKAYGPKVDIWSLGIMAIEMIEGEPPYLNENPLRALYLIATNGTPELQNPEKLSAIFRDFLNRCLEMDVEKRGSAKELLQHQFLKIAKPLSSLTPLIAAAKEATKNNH

- IC50 [2]: 800 nM
- Ki [3]: 22 nM
- fraction unbound [6]: 0.059
- Ki [7]: 39 nM
SMILES: CNc1ncc2cc(-c3ccc(-n4cncc(C)c4=O)cc3Cl)c(=O)n(CCOC)c2n1
- Ratio [1]: 1
- fCmax (Mus musculus [4]): 0.85 µM
- Cmax [5]: 14000 nM

- fraction unbound [8]: 0.076
- IC50 [2]: 280 nM
- Ki [3]: 5.2 nM
- Ki [7]: 4.6 nM
SMILES: Cc1nccn(-c2ccc(-c3cc4cnc(NC5COC5)nc4n(CC4CCNCC4(F)F)c3=O)c(Cl)c2)c1=O (single isomer, unassigned)
- fCmax (Mus musculus [9]): 0.89 µM
- Cmax [10]: 12000 nM
- Ratio [11]: 1

- efflux ratio at 1 h, 10 µM [12]: 0.4
- IC50 [2]: 150 nM
- Papp A→B at 1 h, 10 µM [15]: 37 ×10⁻⁶ cm/s
- solubility kinetic [16]: 2.6 µM (≈ 1.21 µg/mL)
- Selectivity ratio (Homo sapiens): 123
- Ki [3]: 6.3 nM
- fraction unbound [18]: 0.006
- Ki [7]: 21 nM
- logD [19]: 2.5
SMILES: CCn1c(=O)c(-c2ccc(-n3cccc(C)c3=O)cc2Cl)cc2cnc(NC3COC3)nc21
- Cmax [13]: 41000 nM
- fCmax (Mus musculus [14]): 0.24 µM
- Ratio [17]: 1

- IC50 [2]: 240 nM
- Ki [3]: 11 nM
- fraction unbound [23]: 0.027
- Ki [7]: 9.5 nM
SMILES: CCc1cccn(-c2ccc(-c3cc4cnc(NC)nc4n(C[C@H]4CNCCO4)c3=O)c(Cl)c2)c1=O
- Activity (Mus musculus [20]): Toxic
- Cmax [21]: 28000 nM
- fCmax (Mus musculus [22]): 0.76 µM
- Ratio [24]: 1

SMILES: CNc1ncc2cc(-c3ccc(-n4cccc(C)c4=O)cc3Cl)c(=O)n(CCC3(F)CN(C)C3)c2n1
- Activity (Mus musculus [25]): Toxic
- concentration at 0.25 h [26]: 2240 nM
- efflux ratio at 1 h, 10 µM [12]: 2
- concentration at 0.5 h [27]: 1890 nM
- concentration at 0.25 h [28]: 2800 nM
- Activity (Mus musculus [29]): Toxic
- Cp(f) (Plasma): 88 nM
- Ratio [30]: 1
- IC50 [2]: 33 nM
- fCmax (Mus musculus [31]): 0.088 µM
- Papp A→B at 1 h, 10 µM [15]: 6.9 ×10⁻⁶ cm/s
- solubility kinetic [16]: 117 µM (≈ 59.6 µg/mL)
- Selectivity ratio (Homo sapiens): 57
- Ki [3]: 0.95 nM
- Activity (Mus musculus [32]): Toxic
- Cmax [33]: 2800 nM
- fraction unbound [34]: 0.032
- Ki [7]: 2 nM
- logD [19]: 1.8
